According to ChEMBL document CHEMBL4613269, “2-((4-Arylpiperazin-1-yl)methyl)benzonitrile Derivatives as Orally Available Inhibitors of Hepatitis C Virus with a Novel Mechanism of Action” (J Med Chem, 2020):
Calls of active or inactive are those of the source. The rule behind the calls is not given here.

How the values were obtained:
Hepatitis C virus [1] = assay: Antiviral activity against HCV J6/JFH/JC1 infected in human Huh7.5 cells assessed as reduction in viral RNA levels incubated for 72 hrs by qRT-PCR analysis; assay type: functional, organism-based
In short: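 Huh7.5 cells seeded 24 h, then infected with wild-type (or mutant) HCV with compound added at the same time. Incubated 72 h. Intracellular HCV RNA measured by qRT-PCR, 2^-ΔCt method, normalized to GAPDH. Eight-step 1:5 serial dilutions in triplicate; EC50 by Reed & Muench; three independent experiments.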

[2] = Toxicity in Kunming mouse assessed as induction of mortality at 250 to 1000 mg/kg dosed via single oral gavage and measured on day 7 post treatment; assay type: organism-based; settings: in vivo
In short: (§1)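 Kunming mice, 4 groups of n = 6 (3 male, 3 female). Fasted from 12 h before to 1 h after dosing. Single oral gavage of 250, 500 or 1000 mg/kg suspended in 0.5% CMC-Na, or vehicle alone. Followed for 7 days: survival, body weight before and at day 7. Day-7 blood taken for AST, ALT, urea nitrogen and creatinine.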

[3] = Cytotoxicity in human Huh7.5 cells assessed as reduction in cell viability incubated for 96 hrs by MTT assay; assay type: cell-based
In short: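 Huh7.5 cells seeded 24 h before compound addition. Viability read by MTT at 96 h. Eight-step 1:5 serial dilutions in triplicate; CC50 by Reed & Muench; three independent experiments.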

[4] = Selectivity index, ratio of CC50 for cytotoxicity in human Huh7.5 cells assessed as reduction in cell viability incubated for 96 hrs by MTT assay to EC50 for antiviral activity against HCV J6/JFH/JC1 infected in human Huh7.5 cells incubated for 72 hrs by In-Cell Western assay; assay type: toxicity, cell-based; settings: read-out: Ratio CC50/EC50
In short: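 HCVcc (MOI=0.1) infected Huh7.5 cells co-treated with eight-step 1:5 serial dilutions, triplicate wells. After 72 h, fixed, permeabilized, and stained for HCV Core and GAPDH with IR-dye secondaries. Core normalized to GAPDH. CC50 came from MTT at 96 h in uninfected Huh7.5 cells. EC50/CC50 were derived by Reed & Muench, mean ± SD of three independent experiments.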

Hepatitis C virus [5] = assay: Antiviral activity against HCV GS4.3 infected in human Huh7.5 cells assessed as reduction in viral replication at 0.3125 to 5 uM simultaneously treated with viral infection for 4 hrs and measured after 72 hrs by In-Cell Western assay; assay type: functional, organism-based; settings: Hepacivirus hominis
In short: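 Huh7.5 cells infected with HCV while incubated with compound, either for 4 h across a concentration series or at 1.0 µM for varied times down to 15 min. Supernatant then replaced with fresh medium. Intracellular Core protein measured by In-Cell Western at 72 h.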

Hepatitis C virus [6] = assay: Antiviral activity against HCV genotype 1b pseudoparticle infected in human Huh7.5 cells assessed as reduction in viral replication; assay type: functional, organism-based; settings: Hepacivirus hominis; subtype 1b
In short: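 Genotype 1b or 2a HCV pseudoparticles made by co-transfecting HEK 293T cells with envelope and luciferase-reporter HIV plasmids; input standardized by luciferase. Huh7.5 cells co-incubated with compound and HCVpp for 4 h at 37°C, washed, then luciferase read at 72 h.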

Hepatitis C virus [7] = assay: Induction of HCV GS4.3 viral particles inactivation infected in human Huh7.5 cells assessed as reduction in viral protein levels at 1 uM pre-incubated with virus for 2 hrs before viral infection and measured after 72 hrs by Western blot assay; assay type: functional, organism-based; settings: Hepacivirus hominis
In short: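 Huh7.5 cells inoculated with HCV stock pre-treated 2 h with 1.0 μM compound, then diluted 20-fold (final 0.05 μM). Control stocks were treated with 0.05 μM or 1.0 μM. Intracellular proteins were extracted and analysed by western blot at 72 h, with HCV Core/actin ratio normalized to control.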

Hepatitis C virus [8] = assay: Resistance index, ratio of EC50 for antiviral activity against HCV with glycoprotein E1 F291V mutant infected in human Huh7.5 cells to EC50 for Antiviral activity against HCV with wild type glycoprotein E1 infected in human Huh7.5 cells; assay type: functional, Hepacivirus hominis
In short: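 Huh7.5 cells seeded at 3×10^4/cm² and incubated 24 h, then infected with wild-type or E1 F291V mutant HCV while simultaneously treated with compound in eight-step 1:5 serial dilutions, run in triplicate. Intracellular HCV RNA was read by qRT-PCR at 72 h (2^-ΔCT, normalized to GAPDH). EC50 by Reed & Muench; the index is mutant EC50 over wild-type EC50.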

Zika virus = assay: Antiviral activity against Zika virus infected in Vero E6 cells assessed as reduction in virus-induced cytopathic effect incubated for 96 hrs by CCK8 assay; assay type: functional, organism-based; settings: Vero C1008, 96 h
[9] = Cytotoxicity in African green monkey Vero E6 cells assessed as reduction in cell viability; assay type: cell-based, Vero C1008; settings: chlorocebus sabaeus
Hepatitis C virus [10] = assay: Antiviral activity against HCV expressing NS3 D168V mutant by qRT-PCR analysis based by Reed-Muench method; assay type: functional, organism-based, Hepacivirus hominis
In short: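 Huh7.5 cells seeded at 3×10^4/cm², infected 24 h later with wild-type or mutant HCV stock while compound or solvent was added at the same time. Intracellular HCV RNA measured by qRT-PCR at 72 h, normalised to GAPDH, 2^-ΔCT method. EC50 by Reed & Muench from eight-step 1:5 serial dilutions, triplicate wells.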

[11] = Toxicity in Kunming mouse assessed as effect on AST level at 250 to 1000 mg/kg dosed via single oral gavage and measured on day 7 post treatment; assay type: organism-based; settings: in vivo; in short: as §1
[12] = Toxicity in Kunming mouse assessed as effect on […] level at 250 to 1000 mg/kg dosed via single oral gavage and measured on day 7 post treatment; assay type: organism-based; settings: in vivo; in short: as §1
[13] = Half life in Sprague-Dawley rat at 5 mg/kg, iv measured after 0.08 to 72 hrs post dose by LC-MS/MS analysis; assay type: ADME, organism-based; settings: in vivo
In short: (§2)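 Single dose to fasted (12 h) animals: oral gavage 15 mg/kg as suspension in 0.5% CMC-Na, or iv 5 mg/kg dissolved in citric acid buffer pH 5.0 with 2.5% DMSO. Jugular vein blood on heparin at 0.08 (iv only) to 72 h. Plasma assayed by LC-MS/MS; parameters from noncompartmental analysis.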

[14] = Drug level in Sprague-Dawley rat at 5 mg/kg, iv measured after 72 hrs post dose by LC-MS/MS analysis; assay type: ADME, organism-based; settings: in vivo, read-out: Drug uptake; in short: as §2
[15] = Cmax in Sprague-Dawley rat at 15 mg/kg, po measured after 0.08 to 72 hrs post dose by LC-MS/MS analysis; assay type: ADME, organism-based; parameters: dose 15 mg/kg, route oral; settings: in vivo; in short: as §2
[16] = Apparent Volume of distribution in Sprague-Dawley rat at 15 mg/kg, po measured after 0.08 to 72 hrs post dose by LC-MS/MS analysis; assay type: ADME, organism-based; settings: in vivo; in short: as §2
[17] = Clearance in Sprague-Dawley rat at 15 mg/kg, po measured after 0.08 to 72 hrs post dose by LC-MS/MS analysis; assay type: ADME, organism-based; settings: in vivo; in short: as §2
[18] = Drug level in Sprague-Dawley rat at 15 mg/kg, po measured after 72 hrs post dose by LC-MS/MS analysis; assay type: ADME, organism-based; settings: in vivo, read-out: Drug uptake; in short: as §2
[19] = Half life in beagle dog at 5 mg/kg, iv measured after 0.08 to 72 hrs post dose by LC-MS/MS analysis; assay type: ADME, organism-based, Canis lupus familiaris; settings: in vivo
[20] = AUC (0 to 72 hrs) in beagle dog at 5 mg/kg, iv measured after 0.08 to 72 hrs post dose by LC-MS/MS analysis; assay type: ADME, organism-based, Canis lupus familiaris; parameters: time < 72 hr, dose 5 mg/kg, route intravenous; settings: in vivo; in short: as §2

## CN(C)CCN(C)c1ccc(C#N)c(CN2CCN(c3ccc(Cl)cc3)CC2)c1
Hepatitis C virus [1]; Hepacivirus hominis
  Activity: Dose-dependent effect
Hepatitis C virus [1]; J6/JFH/JC1, Huh7.5, 72 h
  EC50: 0.022 µM
[2]
  Activity: Non-Toxic
[3]
  CC50 at 96 h: 12.8 to 14.8 µM
[4]
  selectivity ratio: 111 to 154
Hepatitis C virus [5]
  Activity: Dose-dependent effect
Hepatitis C virus [6]
  Activity: Dose-dependent effect
Hepatitis C virus [7]
  Activity: inactive
Hepatitis C virus [8]
  Ratio EC50: 20
Zika virus
  EC50: 5.15 µM
[9]
  CC50: 18.4 µM
Hepatitis C virus [10]
  EC50: 0.03 µM
[11]
  Activity: Non-Toxic
[12]
  Activity: Non-Toxic
[13]
  half-life: 14.3 h
[14]
  concentration at 72 h: 9.2 ng/mL
[15]
  Cmax: 501 ng/mL
[16]
  Vz: 34.83407 L/kg
[17]
  CL/F: 37.4 mL/min/kg
[18]
  concentration at 72 h: 13.7 ng/mL
[19]
  half-life: 7.28 h
[20]
  AUC(0-t) at 72 h: 1070 ng·h/mL
